# Compound activity: PubChem, several laboratories
# HSP90 inh – blocks HSP90-mediated luciferase refolding in reticulocyte lysate; Rabbit reticulocyte lysate, luciferase refolding luminescence, 3 h; inhibition, % at 5.6 µM; 290,000 compounds, 0.91% hits;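 active = inhibition above the screen-wide mean plus 3 SD, computed separately per campaign, cut at about 16% in these data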;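 also: 0% = DMSO wells and 100% = 60 µM geldanamycin wells; inhibitors lower the luminescence because luciferase stays unfolded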
# Hep lipid drop – modulators of hepatic lipid droplet formation | 240,000 compounds, 0.4% hits | AML12 mouse hepatocytes, oleate lipid droplets, BODIPY imaging | inhibition, % at 6.5 µM | AID 1656;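 active = lipid droplet intensity inhibited by at least 50%, with more than 500 cells counted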
#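 Material: mouse AML12 hepatocyte cell line, fixed after treatment; Timing: compound with oleate, overnight; Technique: high-content imaging of BODIPY-stained droplets and DAPI nuclei; Probe or stimulus: oleate, 100 µM final; Dosing: compound at 6.5 µM only.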
# HSF1 inhib – HSF1 inhibition; NIH3T3-HGL HSE-luciferase, MG132-induced, luminescence 8 h; hits give low values; activity change, negative = inhibition, % at 7.5 µM (by protocol); 300,000 compounds, 0.77% hits; AID 2098;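 active = more than half of replicate wells show activity change below -50%, luminescence cut by over half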;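 also: luciferase reports HSF-1 transcriptional activity via heat shock element; 0% = median of DMSO wells and -100% = zero luminescence signal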
# NS3 helicase inh – blocks Hepatitis C virus NS3 helicase unwinding. NS3 helicase DNA unwinding, Cy5 molecular beacon fluorescence. inhibition, % at 10.9 µM. 290,000 compounds, 0.56% hits. AID 1800;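 active = inhibition above the mean of all tested compounds plus 3 SD, set per campaign, cut at about 35% in these data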;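 also: 0% = DMSO wells and 100% = thioflavine S control wells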
#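 System: HCV NS3 helicase fragment; control set: DMSO and thioflavine S; technique: Cy5 fluorescence at 0 and 60 min, beacon hairpin quenching; reagent: beacon DNA duplex substrate plus ATP; replicates: singlicate; schedule: 1 h reaction at 25 °C, ATP-initiated; medium: MOPS buffer pH 6.5 with MgCl2, DTT, Tween20, BSA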
# HSF1 activator – increases HSF-1 driven luciferase reporter signal; NIH3T3-HGL HSF-1 luciferase reporter, MG132, 8 h; 100% = twice DMSO control signal; 300,000 compounds, 1.7% hits; AID 504408; activation, % at 9 µM;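 active = mean replicate activation of at least 50% with a set share of replicates each reaching 50%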;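 also: 0% = median of the neutral control wells and 100% = twice that signal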
# HSP90 inh confirm – HSP90 inhibition, confirmation assay; shares compounds with HSP90 inh; rabbit reticulocyte lysate, luciferase refolding luminescence, 3 h; inhibition, % at 5.9 µM; 2,300 compounds, 64% hits; AID 1846; in the data active = inhibition above about 18%;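 also: 0% = vehicle wells and 100% = reference inhibitor wells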
# FLuc counter – blocks native firefly luciferase in HSP90 counter-screen; shares compounds with HSP90 inh; purified native firefly luciferase, luminescence; inhibition, % at 5.9 µM; 2,300 compounds, 48% hits; AID 1847;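 active = inhibition above the mean inhibition of all tested sample wells plus 3 SD, cut at about 10% in these data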;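 also: 0% = DMSO with luciferase and 100% = wells lacking luciferase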
# Target sequence (P08659 whole entry, looked up): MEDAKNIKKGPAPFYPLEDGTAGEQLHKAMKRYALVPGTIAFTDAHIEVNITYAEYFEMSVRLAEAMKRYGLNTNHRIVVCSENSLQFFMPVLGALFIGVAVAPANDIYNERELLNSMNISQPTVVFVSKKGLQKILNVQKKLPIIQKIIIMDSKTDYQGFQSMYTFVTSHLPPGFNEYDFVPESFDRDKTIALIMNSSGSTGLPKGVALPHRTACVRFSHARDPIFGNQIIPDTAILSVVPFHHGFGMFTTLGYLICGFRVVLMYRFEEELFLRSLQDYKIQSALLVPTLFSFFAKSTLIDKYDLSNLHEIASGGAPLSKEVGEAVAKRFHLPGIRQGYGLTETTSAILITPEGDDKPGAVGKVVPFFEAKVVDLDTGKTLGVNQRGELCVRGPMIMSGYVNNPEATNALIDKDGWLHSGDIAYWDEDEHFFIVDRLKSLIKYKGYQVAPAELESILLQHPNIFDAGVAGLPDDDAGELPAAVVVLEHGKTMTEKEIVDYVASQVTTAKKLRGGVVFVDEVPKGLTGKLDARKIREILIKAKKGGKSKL
# * = called active by the depositor; ? = inconclusive; / = no result given. A selection: hits, their analogues and other compounds. The true share with any hit is near 3.8%.
SMILES,HSP90 inh,Hep lipid drop,HSF1 inhib,NS3 helicase inh,HSF1 activator,HSP90 inh confirm,FLuc counter
CC(=O)N1CCN(C(=O)CCc2cc(C(C)(C)C)c(O)c(C(C)(C)C)c2)CC1,-4,-8,-5,5,1,/,/
Cn1cnc([N+](=O)[O-])c1NC(C)(C)C,2,7,-2,5,-24,/,/
COc1ccccc1C(=O)NNC(=O)c1ccc2ccccc2c1,18*,-5,7,1,12,-3,-14
Cc1ccc(O)c(Nc2c3ccccc3nc3ccccc23)c1,39*,-15,4,-25,28,4,-4
CCc1nnc(N/N=C/c2c(Cl)cccc2Cl)n1N,57*,/,24,-9,?,-4,-9
Cc1nn(-c2ccc(N3CCOCC3)nn2)c(C)c1CCC(=O)Nc1ccc(F)cc1,2,21,-3,13,22,/,/
Cc1c(/C(O)=C2/C(=O)C(=O)N(CCN3CCOCC3)C2c2cccs2)cnn1-c1ccccc1 (centres undefined),45*,-1,-1,16,-6,47*,40*
O=C(COC(=O)C12CC3CC(CC(C3)C1)C2)NCCCc1ccccc1,-1,9,0,-1,-6,/,/
CC(NC(=O)C1CCN(C(=O)[C@@H]2Cc3ccccc3CN2)CC1)c1ccccc1 (some centres undefined),-3,-1,-1,-8,-5,/,/
Cc1ccc(C(=O)Nc2cccc(C(=O)N/N=C/c3ccccc3F)c2)cc1,19*,16,-12,16,-15,-2,-15
Cc1cc(NC(=O)c2coc(=O)c(Br)c2)ccc1C(C)C,61*,-4,-15,12,-22,81*,-21
COc1cccc(-c2nc3ccc([N+](=O)[O-])cc3o2)c1,1,40,12,-7,22,/,/
CCC(C)c1ccc(NC(=O)c2ccco2)cc1 (centres undefined),41*,1,-4,7,8,69*,63*
Nc1nc2ccccc2n1C(=O)c1ccccc1,27*,-15,17,-6,25,59*,42*
COc1cc(C=O)ccc1OCCCOc1ccccc1C(=O)O,74*,/,-25,9,-32,76*,34*
COc1ccc(-c2nnn(Cc3ccccc3)n2)cc1,-3,-1,28,-4,46,/,/
O=C(CSc1nc2ccccc2[nH]1)NCCc1ccc(Cl)cc1,25*,-3,10,-11,25,1,-4
CCc1ccc(OCC(=O)Nc2ccc3c(c2)OCCO3)cc1,-4,-5,-8,-3,-23,/,/
CCOc1ccc(CCNC(=O)COC(=O)/C=C/c2ccc(OC(F)F)c(OC)c2)cc1OCC,/,/,-4,/,17,/,/
Cc1cc(C(=O)COC(=O)c2cccn2C)c(C)n1Cc1ccco1,40*,10,-18,2,-34,66*,66*
CC(C)(C)NC(=O)CN(c1cccc([N+](=O)[O-])c1)S(=O)(=O)c1ccccc1,23*,-8,-4,-4,-4,-10,-10
COc1ccccc1/C=C/C=N/n1c(-c2ccc(Cl)cc2)n[nH]c1=S,-3,9,7,8,5,/,/
CC(=O)C1=C(O)C(=O)N(c2nccs2)C1c1ccccc1F (centres undefined),-2,5,4,4,1,/,/
COC(=O)c1ccccc1OCCCOc1ccc(C)cc1OC,94*,-3,1,0,-21,100*,-10
COC(=O)c1cccc(NC(=O)Nc2ccc(Cl)c(Cl)c2)c1,-7,/,-4,-11,-1,/,/
SMILES,HSP90 inh,Hep lipid drop,HSF1 inhib,NS3 helicase inh,HSF1 activator,HSP90 inh confirm,FLuc counter
Cc1cccc(/C=C2\CCC(C3CCCC3)C2=O)c1 (centres undefined),2,2,7,2,-3,/,/
O=C1CCCc2nc3c(cc21)C(O)Oc1c-3ccc2ccccc12 (centres undefined),31*,25,-3,-3,-5,38*,-21
CN(C)C(CNC(=O)C1CCN(S(=O)(=O)c2cccc(C(F)(F)F)c2)CC1)c1ccccc1 (centres undefined),40*,-6,-2,-25,19,-4,-13
COC(=O)C(Cc1ccccc1)NS(=O)(=O)c1ccc(F)cc1Br (centres undefined),/,/,-6,/,-11,/,/
CC1=C(CC(=O)c2ccccc2)C(=O)c2ccccc2C1=O,17*,/,-8,1,-28,10,-11
Cc1ccc(-c2cc(C(=O)N3CCN(c4ccc(F)cc4)CC3)c3ccccc3n2)o1,1,/,13,18,2,/,/
COC(=O)c1ccc(-c2nc(CN3CCCN(C(=O)c4ccco4)CC3)c(C)o2)cc1,25*,-12,0,1,2,16,-11
O=C(NCCN1C(=O)S/C(=C\c2ccccc2F)C1=O)C1=COCCO1,/,/,4,/,8,/,/
Cc1ccc(C(=O)Nc2nc3ccccc3[nH]2)cc1,86*,-1,-25,1,-9,89*,85*
O=C(CN1CCNCC1)NCCSc1ccc(Cl)cc1,-2,4,-2,-16,-2,/,/
CN1CCN(c2ccccc2NC(=S)NC(=O)c2cc3ccccc3o2)CC1,-1,?,-3,-24,0,/,/
CC(C)(C)c1ccc(-c2nc(-c3ccncc3)no2)cc1,20*,-8,-27,-2,-37,33*,32*
Cc1nc2ccccn2c1-c1nnco1,-2,/,-10,10,-25,/,/
CC(C)(C)c1ccc(C(=O)NC(=S)Nc2nc3c(s2)CCCC3)cc1,24*,2,-59*,12,-62,57*,38*
COc1ccc(C(=O)n2cnc3ccccc32)cc1[N+](=O)[O-],-6,-1,-10,1,-9,/,/
Nc1ccc(-c2nc3ccc(N)cc3s2)cc1,54*,-3,4,1,7,69*,61*
Cc1ccc2nc(NC(=O)c3ccco3)sc2c1,45*,4,-10,0,-12,83*,79*
Cc1nc(NC(=O)c2ccccc2)sc1-c1csc(Nc2cccc(Cl)c2)n1,42*,/,1,-20,5,27*,-18
COc1ccc(N(C)S(=O)(=O)c2cccc(C(=O)N3CCN(S(=O)(=O)c4ccc(C)cc4)CC3)c2)cc1,-2,-2,6,-18,23,/,/
O=C(O)c1cccc(OCc2ccccc2Cl)c1,28*,/,3,7,28,53*,27*
